Measured values published in ChEMBL document CHEMBL1129568, “Structure-activity relationships of the antimalarial agent artemisinin. 3. Total synthesis of (+)-13-carbaartemisinin and related tetra- and tricyclic structures” (J Med Chem, 1996).
≈ marks a conversion by molar mass, not a printed value.

Key:
[1] = test system: Plasmodium falciparum; experiment: In vitro antimalarial activity for Plasmodium falciparum W2; assay type: functional, organism-based
[2] = test system: Plasmodium falciparum; experiment: In vitro antimalarial activity for Plasmodium falciparum D6; assay type: functional, organism-based
[3] = test system: Plasmodium falciparum; experiment: In vitro antimalarial activity for Plasmodium falciparum W2; Not active; assay type: functional, organism-based
[4] = test system: Plasmodium falciparum; experiment: In vitro antimalarial activity for Plasmodium falciparum D6; Not active; assay type: functional, organism-based
[5] = test system: Plasmodium falciparum; experiment: In vitro antimalarial activity against Plasmodium falciparum D6 relative to artemisinin; assay type: functional
How it was run: (§1)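 Relative potency is the artemisinin IC50 divided by the analog IC50, × 100%, with artemisinin set at 100%. Tested in vitro against P. falciparum D-6 or W-2.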

[6] = test system: Plasmodium falciparum; experiment: In vitro antimalarial activity against Plasmodium falciparum W-2 relative to artemisinin; assay type: functional; how it was run: as §1
[7] = test system: Plasmodium falciparum; experiment: In vitro antimalarial activity for Plasmodium falciparum D6 in LDH […] assay; assay type: functional, organism-based
How it was run: (§2)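 In vitro test against P. falciparum D-6 or W-2 using Makler's parasite lactate dehydrogenase (pLDH) assay, which reads out parasite pLDH enzyme activity. Run at the University of Mississippi.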

[8] = test system: Plasmodium falciparum; experiment: In vitro antimalarial activity for Plasmodium falciparum W2 in LDH […] assay; assay type: functional, organism-based; how it was run: as §2

Work on `C[C@@H]1CC[C@@H]([C@@H](C)CO)[C@@]23CC[C@@](C)(CC[C@@H]12)OO3` yielded an IC50 [1] of 1.5 µg/mL (≈ 5.59 µM) and an IC50 [2] of 0.3 µg/mL (≈ 1.12 µM).

For `C[C@@H]1CC[C@@H]([C@@H](C)COCc2ccccc2)[C@@]23C=C[C@@](C)(CC[C@@H]12)OO3`, the IC50 [3] was “Not Active” and the IC50 [4] was “Not Active”.

For `C[C@@H]1CC[C@@H]([C@@H](C)CO)[C@@]23C=C[C@@](C)(CC[C@@H]12)OO3`, the IC50 [3] was “Not Active” and the IC50 [2] was 1 µg/mL (≈ 3.75 µM).

For `COC[C@H](C)[C@@H]1CC[C@@H](C)[C@@H]2CC[C@]3(C)CC[C@@]21OO3`, the IC50 [1] was 0.7 µg/mL (≈ 2.48 µM) and the IC50 [2] was 0.31 µg/mL (≈ 1.1 µM).

With `C[C@@H]1CC[C@H]2[C@@H](C)CO[C@H]3C[C@]4(C)CC[C@@H]1[C@@]32OO4` the IC50 [1] was 0.00078 µg/mL (≈ 0.00293 µM), the Relative activity [5] was 53 and the Relative activity [6] was 58. It also gave an IC50 [2] of 0.00172 µg/mL (≈ 0.00646 µM).

With `COC[C@H](C)[C@@H]1CC[C@@H](C)[C@@H]2CC[C@]3(C)C=C[C@@]21OO3` the IC50 [3] was “Not Active” and the IC50 [2] was 0.92 µg/mL (≈ 3.28 µM).

In the case of `C[C@@H]1CC[C@@H]([C@@H](C)COCc2ccccc2)[C@@]23CC[C@@](C)(CC[C@@H]12)OO3`, the IC50 [1] was 0.66 µg/mL (≈ 1.84 µM) and the IC50 [2] was 0.29 µg/mL (≈ 0.809 µM).

Molecule `C[C@@H]1CC[C@H]2[C@@H](C)CO[C@@H]3C[C@@]4(C)CC[C@@H]1[C@]32OO4` has an IC50 [1] of 0.00279 µg/mL (≈ 0.0105 µM), a Relative activity [5] of 32 and a Relative activity [6] of 16. For the same molecule, the IC50 [2] was 0.00287 µg/mL (≈ 0.0108 µM).

`C[C@@H]1CC[C@H]2[C@@H](C)C(=O)O[C@@H]3C[C@@]4(C)CC[C@@H]1[C@]32OO4` gave an IC50 [7] of 0.006 µg/mL (≈ 0.0214 µM), an IC50 [1] of 0.0126 µg/mL (≈ 0.045 µM) and an IC50 [8] of 0.02 µg/mL (≈ 0.0713 µM). For the same molecule, the Relative activity [5] was 23.3, the Relative activity [6] was 11 and the IC50 [2] was 0.0388 µg/mL (≈ 0.138 µM).

Work on `C[C@@H]1CC[C@H]2[C@@H](C)C(=O)O[C@@H]3O[C@@]4(C)CC[C@@H]1[C@]32OO4` [ARTEMISININ] yielded an IC50 [7] of 0.0014 µg/mL (≈ 0.00496 µM), an IC50 [1] of 0.00048 µg/mL (≈ 0.0017 µM) and an IC50 [8] of 0.0022 µg/mL (≈ 0.00779 µM). It also gave a Relative activity [5] of 100, a Relative activity [6] of 100 and an IC50 [2] of 0.00097 µg/mL (≈ 0.00344 µM).
